# Measurements published in ChEMBL document CHEMBL3817745, “Structure-Activity Relationship for the 4(3H)-Quinazolinone Antibacterials” (J Med Chem, 2016).
# Assays:
# Pseudomonas aeruginosa = assay: Antibacterial activity against Pseudomonas aeruginosa […] incubated for 16 to 20 hrs by microdilution method; format: functional
# Method in brief: (§1)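 CLSI broth microdilution. 2-fold serial dilutions were made in cation-adjusted Mueller–Hinton broth, with 5% lysed horse blood added for Streptococcus strains, in triplicate. Inoculum 5×10^5 CFU/mL. Plates incubated 36 °C for 16–20 h. MIC taken as the lowest concentration visibly inhibiting growth.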
# Bacillus cereus = assay: Antibacterial activity against Bacillus cereus ATCC 13061 incubated for 16 to 20 hrs by microdilution method; format: functional; method in brief: as §1
# Staphylococcus aureus [1] = assay: Antibacterial activity against vancomycin/methicillin-resistant Staphylococcus aureus VRS2 clinical isolate incubated for 16 to 20 hrs by microdilution method; format: functional
# Streptococcus oralis = assay: Antibacterial activity against Streptococcus oralis ATCC 9811 incubated for 16 to 20 hrs by microdilution method; format: functional; method in brief: as §1
# Bacillus licheniformis = assay: Antibacterial activity against Bacillus licheniformis ATCC 12759 incubated for 16 to 20 hrs by microdilution method; format: functional; method in brief: as §1
# HepG2 = assay: Cytotoxicity against human HepG2 cells incubated for 16 hrs by XTT assay; format: cell-based; details: HepG2, 16 h
# Method in brief: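 HepG2 cells were tested with an XTT viability read-out, in triplicate. IC50 was obtained by nonlinear regression.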
# Escherichia coli = assay: Antibacterial activity against Escherichia coli ATCC 25922 incubated for 16 to 20 hrs by microdilution method; format: functional; method in brief: as §1
# Enterococcus faecalis [2] = assay: Antibacterial activity against methicillin-susceptible Enterococcus faecalis ATCC 29212 incubated for 16 to 20 hrs by microdilution method; format: functional; method in brief: as §1
# Staphylococcus aureus [3] = assay: Antibacterial activity against vancomycin/methicillin-resistant Staphylococcus aureus VRS1 clinical isolate incubated for 16 to 20 hrs by microdilution method; format: functional
# Enterococcus faecium = assay: Antibacterial activity against Enterococcus faecium NCTC 7171 incubated for 16 to 20 hrs by microdilution method; format: functional; method in brief: as §1
# Klebsiella aerogenes = assay: Antibacterial activity against Enterobacter aerogenes ATCC 35029 incubated for 16 to 20 hrs by microdilution method; format: functional; method in brief: as §1
# Klebsiella pneumoniae = assay: Antibacterial activity against Klebsiella pneumoniae ATCC 700603 incubated for 16 to 20 hrs by microdilution method; format: functional; method in brief: as §1
# Staphylococcus aureus [4] = assay: Antibacterial activity against methicillin-susceptible Staphylococcus aureus ATCC 29213 incubated for 16 to 20 hrs by microdilution method; format: functional
# [5] = Hemolytic activity against human RBC at 64 ug/ml relative to control; format: ADME, cell-based, Erythrocyte; details: erythrocyte
# Method in brief: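 Hemolysis was measured at a fixed 64 μg/mL on a 10% red-cell suspension from heparinized human blood. Triton-X served as the positive control, and results are given as percent hemolysis.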
# Staphylococcus aureus [6] = assay: Antibacterial activity against mecA-positive methicillin/oxacillin/tetracycline-resistant Staphylococcus aureus ATCC 27660 incubated for 16 to 20 hrs by microdilution method; format: functional
# Staphylococcus aureus [7] = assay: Antibacterial activity against mecA-positive multidrug resistant Staphylococcus aureus COL NRS100 incubated for 16 to 20 hrs by microdilution method; format: functional
# Acinetobacter baumannii = assay: Antibacterial activity against Acinetobacter baumannii ATCC 17961 incubated for 16 to 20 hrs by microdilution method; format: functional; method in brief: as §1
# [8] = test system: Staphylococcus epidermidis; assay: Antibacterial activity against Staphylococcus epidermidis ATCC 35547 incubated for 16 to 20 hrs by microdilution method; format: functional; method in brief: as §1
# Streptococcus pyogenes = assay: Antibacterial activity against Streptococcus pyogenes ATCC 49399 incubated for 16 to 20 hrs by microdilution method; format: functional; method in brief: as §1
# Mus musculus [9] = assay: AUC (0 to last) in ICR mouse peritonitis model infected with methicillin resistant Staphylococcus aureus ATCC 27660 at 5 mg/kg, iv administered as single dose measured up to 8 hrs by UPLC analysis; format: ADME, organism-based; design: dose 5 mg/kg, route intravenous, time 0 - last; details: in vivo
# Method in brief: (§2)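 Fast PK: female ICR mice (n = 2 per time point) given single tail-vein iv injection at 5, 10 or 20 mg/kg in 25% DMSO/65% propylene glycol/10% water (2.5, 5 or 10 mg/mL); terminal cardiac blood at 5 min, 40 min, 2, 4, 8 h; plasma analysed by UPLC with internal standard calibration.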
# Enterococcus faecalis [10] = assay: Antibacterial activity against vancomycin-resistant Enterococcus faecalis 99 clinical isolate incubated for 16 to 20 hrs by microdilution method; format: functional
# Staphylococcus aureus [11] = assay: Antibacterial activity against mecA-positive multidrug resistant Staphylococcus aureus NRS120 incubated for 16 to 20 hrs by microdilution method; format: functional
# Mus musculus [12] = assay: AUC (0 to last) in ICR mouse peritonitis model infected with methicillin resistant Staphylococcus aureus ATCC 27660 at 20 mg/kg, iv administered as single dose measured up to 8 hrs by UPLC analysis; format: ADME, organism-based; design: dose 20 mg/kg, time 0 - last, route intravenous; details: in vivo; method in brief: as §2
# [13] = test system: Staphylococcus haemolyticus; assay: Antibacterial activity against Staphylococcus haemolyticus ATCC 29970 incubated for 16 to 20 hrs by microdilution method; format: functional
# Mus musculus [14] = assay: AUC (0 to last) in ICR mouse peritonitis model infected with methicillin resistant Staphylococcus aureus ATCC 27660 at 10 mg/kg, iv administered as single dose measured up to 8 hrs by UPLC analysis; format: ADME, organism-based; design: dose 10 mg/kg, time 0 - last, route intravenous; details: in vivo, 8 h; method in brief: as §2
# Staphylococcus aureus [15] = assay: Antibacterial activity against mecA-positive multidrug resistant Staphylococcus aureus NRS119 incubated for 16 to 20 hrs by microdilution method; format: functional
# [16] = Ratio of IC50 for human HepG2 cells to MIC for methicillin-susceptible Staphylococcus aureus ATCC 29213
# Method in brief: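 HepG2 XTT cytotoxicity in triplicate, IC50 by nonlinear regression, divided by broth-microdilution MIC for ATCC 29213.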
# [17] = Ratio of hemolytic concentration for human RBC to MIC for methicillin-susceptible Staphylococcus aureus ATCC 29213
Compound,MIC (Pseudomonas aeruginosa),MIC (Bacillus cereus),MIC (Staphylococcus aureus [1]),MIC (Streptococcus oralis),MIC (Bacillus licheniformis),IC50 (HepG2),MIC (Escherichia coli),MIC (Enterococcus faecalis [2]),MIC (Staphylococcus aureus [3]),MIC (Enterococcus faecium),MIC (Klebsiella aerogenes),MIC (Klebsiella pneumoniae),MIC (Staphylococcus aureus [4]),Activity [5],MIC (Staphylococcus aureus [6]),MIC (Staphylococcus aureus [7]),MIC (Acinetobacter baumannii),MIC [8],MIC (Streptococcus pyogenes),MIC (Enterococcus faecalis [10]),further results
CC(=O)Nc1cccc(-n2c(/C=C/c3ccc(C#N)cc3)nc3ccccc3c2=O)c1,≥ 16 µg/mL,> 128 µg/mL,0.125 µg/mL,> 128 µg/mL,> 128 µg/mL,51 µg/mL,≥ 16 µg/mL,128 µg/mL,4 µg/mL,> 128 µg/mL,≥ 16 µg/mL,≥ 16 µg/mL,0.25 µg/mL,< 1%,1 µg/mL,1 µg/mL,≥ 16 µg/mL,0.06 µg/mL,> 128 µg/mL,64 µg/mL,AUClast (Mus musculus [9]): 38 µg·min/mL
O=C(O)c1cccc(-n2c(/C=C/c3ccc(F)cc3)nc3ccccc3c2=O)c1,≥ 16 µg/mL,> 128 µg/mL,1 µg/mL,128 µg/mL,> 128 µg/mL,95.5 µg/mL,≥ 16 µg/mL,> 128 µg/mL,8 µg/mL,> 128 µg/mL,≥ 16 µg/mL,≥ 16 µg/mL,1 µg/mL,< 1%,2 µg/mL,8 µg/mL,≥ 16 µg/mL,0.125 µg/mL,128 µg/mL,> 128 µg/mL,MIC (Staphylococcus aureus [11]): 8 µg/mL; AUClast (Mus musculus [12]): 2560 µg·min/mL; MIC [13]: 0.25 µg/mL
CC(=O)Nc1cccc(-n2c(/C=C/c3ccc(F)cc3)nc3ccccc3c2=O)c1,≥ 16 µg/mL,–,–,–,–,46.6 µg/mL,≥ 16 µg/mL,–,–,≥ 8 µg/mL,≥ 16 µg/mL,≥ 16 µg/mL,1 µg/mL,3.6%,–,–,≥ 16 µg/mL,–,–,–,AUClast (Mus musculus [14]): 284 µg·min/mL
CS(=O)(=O)Nc1cccc(-n2c(/C=C/c3ccc(C#N)cc3)nc3ccccc3c2=O)c1,≥ 16 µg/mL,> 128 µg/mL,0.125 µg/mL,> 128 µg/mL,> 128 µg/mL,33.4 µg/mL,≥ 16 µg/mL,> 128 µg/mL,0.5 µg/mL,> 128 µg/mL,≥ 16 µg/mL,≥ 16 µg/mL,0.004 µg/mL,< 1%,0.25 µg/mL,0.5 µg/mL,≥ 16 µg/mL,0.125 µg/mL,> 128 µg/mL,128 µg/mL,MIC (Staphylococcus aureus [11]): 0.25 µg/mL; MIC (Staphylococcus aureus [15]): 0.5 µg/mL; MIC [13]: 0.125 µg/mL; AUClast (Mus musculus [9]): 31 µg·min/mL
O=c1c2ccccc2nc(/C=C/c2ccc(F)cc2)n1-c1cccc(O)c1,≥ 16 µg/mL,–,–,–,–,16.4 µg/mL,≥ 16 µg/mL,–,–,≥ 8 µg/mL,≥ 16 µg/mL,≥ 16 µg/mL,0.25 µg/mL,< 1%,–,–,≥ 16 µg/mL,–,–,–,Ratio [16]: >30; Ratio [17]: > 120; AUClast (Mus musculus [9]): 466 µg·min/mL
N#Cc1ccc(/C=C/c2nc3ccccc3c(=O)n2-c2cccc(N)c2)cc1,≥ 16 µg/mL,> 128 µg/mL,4 µg/mL,> 128 µg/mL,> 128 µg/mL,77.2 µg/mL,≥ 16 µg/mL,> 128 µg/mL,8 µg/mL,> 128 µg/mL,≥ 16 µg/mL,≥ 16 µg/mL,0.5 µg/mL,3.3%,–,4 µg/mL,≥ 16 µg/mL,0.125 µg/mL,> 128 µg/mL,16 µg/mL,MIC (Staphylococcus aureus [11]): 4 µg/mL; MIC (Staphylococcus aureus [15]): 4 µg/mL; MIC [13]: 1 µg/mL; AUClast (Mus musculus [14]): 204 µg·min/mL
